For orientation: Cmax means the highest concentration seen after dosing. As a reminder, the Kd is the constant that tells how readily two partners part at equilibrium.

Series [1] has as its target T1, Protein cereblon/Indoleamine 2,3-dioxygenase 1 (Homo sapiens, UniProt P14902+Q96SW2). In words: Protac activity at IDO1/CRBN in IFNgamma-stimulated human GBM6 cells assessed as IDO1 degradation measured after 24 hrs by Western blotting analysis. The format is cell-based. To be noted: dose 0.1-10 µM, DDE = dose-dependent effect. On the technique in general: In western blotting, separated proteins are transferred to a membrane and probed.

The target in series [2] is T1, Protein cereblon/Indoleamine 2,3-dioxygenase 1. Description: Binding affinity to CRBN/IDO1 (unknown origin) assessed as ternary complex affinity by bio-layer interferometry assay. The format is protein assay. In a few lines:
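For the ternary complex, compound was preincubated with a 25-fold molar excess of CRBN, and binding of this binary complex to IDO1 was followed in real time.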

For series [3] the target is unchanged. Description: Protac activity at CRBN/IDO1 non-enzyme mediated NF-kappaB signal in IFNgamma-stimulated human GBM43 cells assessed as decrease in p65 phosphorylation at 0.1 to 10 uM measured after 24 hrs Western blotting assay. The series is classed as cell-based. The note with it: GBM43 cell, dose 0.1-10 µM. An outline of the steps:
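IFNγ-stimulated cells were induced for 24 h, then treated at several concentrations for 24 h. Lysates were western blotted for IDO1, phospho-p65, total p65 and GAPDH.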

Series [4] shares this target. Description: Protac activity at CRBN/IDO1-HA expressed in human U87 cells assessed as IDO1 degradation measured at 1 to 10 uM after 24 hrs by Western blotting analysis. The note with it: dose 1-10 µM. The series is classed as cell-based.
Series [5] shares this target. In words: Protac activity at IDO1/CRBN in IFNgamma-stimulated human GBM43 cells assessed as IDO1 degradation by measuring decrease in protein level measured at 10 uM for 16 to 96 hrs by Western blotting analysis. The series is classed as cell-based. To be noted: GBM43 cell, time 16-96 hrs.
Series [6] has the same target. Description: Protac activity at CRBN/IDO1 in IFNgamma-stimulated human GBM43 cells assessed as decrease in kynurenine level measured after 24 hrs by Ehrlich's test. The format is cell-based. To be noted: GBM43 cell, DDE = dose-dependent effect. An outline of the steps: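 U87 or GBM43 cells given compound together with 50 ng/mL IFNγ for 24 h. Supernatant kynurenine was measured with Ehrlich's reagent. Cells cultured without IFNγ served as control.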

Series [7] is described as follows: Cmax in C57BL/6 mouse brain at 25 mg/kg, ip. The format is ADME, organism-based. On the set-up: dose 25 mg/kg, route ip.
The target in series [8] is T1, Protein cereblon/Indoleamine 2,3-dioxygenase 1. In words: Protac activity at IDO1/CRBN in IFNgamma-stimulated human DIPG007 cells assessed as IDO1 degradation measured after 24 hrs by Western blotting analysis. The format is cell-based. The note with it: HSJD-DIPG-007, dose 0.1-10 µM, DDE = dose-dependent effect.
The target is the same in series [9]. In words: Protac activity at IDO1/CRBN in IFNgamma-stimulated human U87 cells assessed as IDO1 degradation by measuring decrease in protein level measured after 24 hrs by Western blotting analysis. The format is cell-based. The note with it: dose 0.1-10 µM, DDE = dose-dependent effect. An outline of the steps:
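U87 cells given human IFNγ 50 ng/mL for 24 h to induce IDO1, then PROTAC over a dose range starting at 0.01 μM and rising to 30 μM for 24 h. Western blot read-out. IDO1 band densitometry normalized to untreated samples and fitted to give DC50, the concentration giving 50% IDO1 degradation. n = 3 independent experiments, mean ± SEM.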

Series [10] shares this target. In words: Protac activity at CRBN/IDO1 in IFNgamma-stimulated human OVCAR-5 cells assessed as decrease in kynurenine level at 10 uM measured after 24 hrs by Ehrlich's test. The series is classed as cell-based.
Series [11] addresses T2, Indoleamine 2,3-dioxygenase 1 (Homo sapiens, UniProt P14902). Description: Binding affinity to IDO1 (unknown origin) assessed as dissociation constant by bio-layer interferometry assay. In a few lines: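 Bio-layer interferometry measured binding to IDO1 at 30 °C in PBS with 0.5% DMSO. Kd, kon and koff were derived.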
In general terms: Biolayer interferometry detects binding as a change in optical thickness at a sensor tip.
Target sequence in this assay (P14902 whole entry): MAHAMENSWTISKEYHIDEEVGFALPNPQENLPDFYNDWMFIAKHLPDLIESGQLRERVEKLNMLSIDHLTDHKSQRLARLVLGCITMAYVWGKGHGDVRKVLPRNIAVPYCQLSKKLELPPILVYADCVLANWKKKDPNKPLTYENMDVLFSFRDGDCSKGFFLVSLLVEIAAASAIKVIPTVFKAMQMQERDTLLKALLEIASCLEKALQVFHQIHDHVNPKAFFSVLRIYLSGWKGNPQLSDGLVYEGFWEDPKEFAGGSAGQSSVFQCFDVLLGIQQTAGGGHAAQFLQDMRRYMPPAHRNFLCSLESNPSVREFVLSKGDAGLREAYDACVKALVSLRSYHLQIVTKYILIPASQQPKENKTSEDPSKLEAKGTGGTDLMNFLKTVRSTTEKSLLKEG

Series [12] deals with T2, Indoleamine 2,3-dioxygenase 1. Description: Binding affinity to IDO1 (unknown origin) assessed as binary complex stability by measuring half-life by bio-layer interferometry assay.
Target sequence in this assay (P14902 whole entry, looked up): as the sequence (P14902 whole entry) above
Series [13] in a line: Drug uptake in C57BL/6 mouse serum at 10 to 100 mg/kg, ip treated 5 days/week for 3 weeks by LC/MS/MS analysis. The format is ADME, organism-based. To be noted: in vivo, 504 h, dose 10-100 mg/kg. In a few lines: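 Male C57BL/6 mice dosed ip at 10, 25, 50 or 100 mg/kg, 5 days/week for 3 weeks, alongside vehicle. After 3 weeks, serum and brain homogenate were analysed by mass spectrometry for drug level; mean ± SEM, n = 3 mice/dose.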

Activity calls are given as the source filed them. The calls are words filed in the database; no cut-off is given here.

T1 sequence (P14902 whole entry, looked up): as the sequence (P14902 whole entry) above
T1 sequence (Q96SW2 whole entry, looked up): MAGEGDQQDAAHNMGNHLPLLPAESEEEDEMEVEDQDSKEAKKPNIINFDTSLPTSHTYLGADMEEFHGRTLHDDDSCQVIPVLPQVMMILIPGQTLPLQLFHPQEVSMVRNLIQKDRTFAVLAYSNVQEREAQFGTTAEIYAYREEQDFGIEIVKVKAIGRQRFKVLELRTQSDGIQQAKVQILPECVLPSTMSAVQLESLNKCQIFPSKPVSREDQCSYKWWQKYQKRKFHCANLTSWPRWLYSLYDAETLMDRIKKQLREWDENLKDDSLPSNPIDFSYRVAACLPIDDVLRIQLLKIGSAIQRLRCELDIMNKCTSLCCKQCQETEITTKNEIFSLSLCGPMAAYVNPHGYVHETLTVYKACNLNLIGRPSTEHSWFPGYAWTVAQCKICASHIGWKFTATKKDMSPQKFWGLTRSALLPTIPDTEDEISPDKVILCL

Regarding `C[C@@H](C(=O)Nc1ccc(OC2CCN(C(=O)CCOCCOCCNc3cccc4c3C(=O)N(C3CCC(=O)NC3=O)C4=O)CC2)cc1)[C@H]1CC[C@@H](c2ccnc3ccc(F)cc32)CC1` (stereo partly drawn), the Activity result in [1], in [8] and in series [9] was “Dde” throughout. Besides, in series [2], the K worked out at 117 nM. Also, the inhibition entry in series [3] and in series [10] was “Active” in each case. Besides, the outcome in [4] and in series [5] was Active. Moreover, the inhibition entry in [6] was “Dde”. Further, the Cmax in series [7] was found to be 2000 nM. In series [11], the Kd was determined as 640 nM. In series [12], the T1/2 was determined as 16 s. Besides, the Drug uptake entry in series [13] is given as “Active”.

Values taken from ChEMBL document CHEMBL5150051, “Identification and Characterization of a Novel Indoleamine 2,3-Dioxygenase 1 Protein Degrader for Glioblastoma” (J Med Chem, 2022).
